Screening results as filed in PubChem BioAssay.
Hits are enriched below; roughly 4.2% of the tested compounds scored in any of these assays.
ANO1 activ: mouse TMEM16A channel activation, primary screen; Q8BHY3; HEK293 TMEM16A/YFP-H148Q/I152L, iodide quench fluorescence; active compounds read low; B-score at 10 µM; 340,000 tested, 0.3% active;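 active = fluorescence-ratio B-score plate-corrected deviation score at least 3 library SD below zero, with starting fluorescence score within 5 deviations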;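 note: channel opened by trigger with iodide after compound preincubation; score built on the fluorescence ratio of max minus min over baseline; more negative score means more quench and so TMEM16A activation or potentiation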
CHOP inh: inhibitors of CHOP induction in ER stress response; AID 2732; CHO-K1 CHOP-promoter luciferase, tunicamycin-induced, 15-18 h; 220,000 tested, 3.8% active; inhibition, % at 10 µM;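 active = compounds that reduced the stress-induced luciferase reporter signal by more than about 70% of percent inhibition, limit read from the data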;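 note: 0% = tunicamycin plus vehicle and 100% = wells without tunicamycin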
Lipid droplet: modulators of hepatic lipid droplet formation; AML12 mouse hepatocytes, oleate lipid droplets, BODIPY imaging; inhibition, % at 6.5 µM; 240,000 tested, 0.4% active; AID 1656;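 active = lipid droplet intensity inhibited by at least 50%, with more than 500 cells counted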
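material = mouse AML12 hepatocyte cell line, fixed after treatment | also added = 100 µM oleic acid challenge | doses = compound at 6.5 µM only | schedule = overnight exposure | technique = Image-based BODIPY and DAPI two-channel analysis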
UPR CHOP act: apoptotic UPR (CHOP) activation; CHO-CHOP luciferase reporter, luminescence; percent of tunicamycin response over DMSO baseline; activation, % at 10 µM; 330,000 tested, 0.34% active;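 active = at 10 µM dose, activation of 40% or more, normalized to positive control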;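 note: 100% = tunicamycin at 10 µg/mL and 0% = DMSO alone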
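Assay system: CHO-CHOP cells, stable luciferase reporter of PERK-eIF2a-CHOP signalling / Buffer or medium: F12 plus 10% serum / Compound dosing: one dose, 10 µM in 0.5% DMSO / Times: 6 h compound treatment, 37 °C / Technique: luciferase luminescence / Read-out: % reporter activation, DMSO baseline versus tunicamycin full activation / Benchmarks: tunicamycin and DMSO controls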
XBP1 UPR activ: activators of adaptive arm of unfolded protein response (XBP1). 330,000 tested, 0.33% active. AID 463104. CHO-XBP1 luciferase reporter, IRE1-XBP1 UPR activation, luminescence; percent of tunicamycin response, DMSO as zero. activation, % at 20 µM;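 active = versus positive control, 20 µM dose yields 30% or more activation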;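 note: 100% = tunicamycin at 10 µg/mL and 0% = DMSO only wells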
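assay system = CHO-XBP1 luciferase reporter cells | amount = 1000 cells/well | buffer or medium = F12 plus 10% FBS | compound dosing = single point, 20 µM final compound, 1% DMSO | incubation = 16-18 h cell attachment at 37 °C, then 6 h compound exposure | detection = Steady-Glo luminescence read | controls = tunicamycin 10 µg/mL and vehicle-only wells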
TMEM16A inh: mouse TMEM16A channel inhibition, primary screen; Q8BHY3; HEK293 TMEM16A/YFP iodide influx fluorescence, ionomycin; normalized B-score (activity score, 25-100; higher = stronger inhibition) at 10 µM; 310,000 tested, 1.2% active; AID 588511;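 active = ratio plate-corrected score three or more library SD toward inhibition, starting fluorescence score within five deviations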;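 note: score derived from kinetic fluorescence span divided by baseline fluorescence per well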
TMEM16A reconf: TMEM16A (mouse) chloride channel inhibition, re-confirmation | shares compounds with TMEM16A inh | HEK293 TMEM16A/YFP-H148Q, iodide quench fluorescence; ionomycin added to raise cell calcium | inhibition, % at 10 µM | 2,300 tested, 39% active;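 active = mean duplicate percent inhibition, scaled so buffer wells are 0 and the reference blocker 100, over three buffer SD above buffer mean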
HEK293 Ca mobil: counter-screen for TMEM16A inhibitors: effect on calcium mobilization. shares compounds with TMEM16A inh. TMEM16A/YFP HEK293, Fluo4 calcium mobilization. calcium response (% of ionomycin), % at 10 µM. 2,300 tested, 2% active;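 active = duplicate-averaged calcium signal over 20% of the ionomycin maximum, relative to buffer baseline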;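 note: each well's signal is peak minus trough fluorescence divided by its pre-addition baseline; 0% = buffer wells and 100% = ionomycin wells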
YFP-HEK293 quench: parental YFP-HEK293 iodide quench counter-screen activity. 2,300 tested, under 10 active. ionomycin. YFP ratio F(max-min)/F0 at 10 µM. AID 652233. shares compounds with TMEM16A inh;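 active = yellow fluorescent protein signal ratio exceeding the buffer control mean by over 5 SD of those controls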;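 note: ratio is mean of duplicate wells from kinetic YFP trace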
ClC-1 inh: rat ClC-1 inhibition, TMEM16A specificity screen; shares compounds with TMEM16A inh; CHO ClC-1-YFP, iodide influx fluorescence quench; iodide control reads 0, buffer control 100; ratio percent, % at 10 µM; 2,300 tested, under 10 active; AID 652236;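 active = duplicate-mean ratio percent above the mean of iodide-only control wells, which defines zero, plus 5 of their SD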;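 note: higher percent means stronger block of ClC-1 iodide influx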
* marks the source's active call; other numbers are inactive results.

What do the screens show for `CCOc1ccc(S(=O)(=O)Nc2cc(Cl)ccc2O)cc1`?
ANO1 activ: inactive; CHOP inh: 66; Lipid droplet: -1; UPR CHOP act: 0; XBP1 UPR activ: -1; TMEM16A inh: 100*; TMEM16A reconf: 36%*; HEK293 Ca mobil: inactive; YFP-HEK293 quench: -0.9; ClC-1 inh: -19

What do the screens show for `CCOC(=O)c1c(C)[nH]c(N=Nc2ccc(C)cc2C)c1C`?
ANO1 activ: inactive; CHOP inh: 22; UPR CHOP act: 5; XBP1 UPR activ: 7; TMEM16A inh: inactive

How did COc1ccc(-c2nnc(SCC(=O)Nc3cc(C)on3)o2)cc1 do in these assays?
ANO1 activ: inactive; CHOP inh: 37; Lipid droplet: 1; UPR CHOP act: -2; XBP1 UPR activ: -2; TMEM16A inh: inactive

What do the screens show for `COc1ccccc1S(=O)(=O)Nc1cc(C)nn1-c1ccc(C)cc1`?
ANO1 activ: inactive; Lipid droplet: -12; UPR CHOP act: 0; XBP1 UPR activ: -1; TMEM16A inh: inactive

What do the screens show for `Cc1ccccc1OC1=NS(=O)(=O)c2ccccc21`?
ANO1 activ: inactive; CHOP inh: 0; Lipid droplet: -6; UPR CHOP act: 1; XBP1 UPR activ: -1; TMEM16A inh: inactive

Results for COc1cc(CN(C)C(C)C(=O)Nc2ccc([N+](=O)[O-])cc2Cl)ccc1OC(F)F (stereo not given) ?
ANO1 activ: inactive; CHOP inh: 13; Lipid droplet: -7; UPR CHOP act: 2; XBP1 UPR activ: -1; TMEM16A inh: inactive

What do the screens show for `Cc1c(C(=O)Nc2ccc(Oc3ccccc3)cc2)sc2nc3n(c(=O)c12)CCC3`?
ANO1 activ: inactive; CHOP inh: 53; UPR CHOP act: 2; XBP1 UPR activ: 3; TMEM16A inh: 100*; TMEM16A reconf: inactive; HEK293 Ca mobil: inactive; YFP-HEK293 quench: -1.2; ClC-1 inh: -18

Results for O=C(Nc1ccc(S(=O)(=O)Nc2cnc3ccccc3n2)cc1)c1ccc(Cl)cc1Cl ?
ANO1 activ: inactive; UPR CHOP act: -2; XBP1 UPR activ: 4; TMEM16A inh: inactive

What do the screens show for `Cc1ccc(CSCC(=O)N(C)CC(=O)Nc2c(Cl)cccc2Cl)cc1`?
ANO1 activ: inactive; UPR CHOP act: 1; XBP1 UPR activ: -2; TMEM16A inh: inactive

Results for Cc1cccc(C)c1NC(=O)CNC(=O)c1cn(-c2ccccc2)nc1-c1ccccc1 ?
ANO1 activ: inactive; Lipid droplet: 1; UPR CHOP act: 4; XBP1 UPR activ: -7; TMEM16A inh: inactive
